Molecules are shown by their SMILES.

We go through 94 compounds from ChEMBL document CHEMBL4513216, “Probing the Open Global Health Chemical Diversity Library for Multistage-Active Starting Points for Next-Generation Antimalarials” (ACS Infect Dis, 2020).

This data set is described as follows: Toxicity liver stage against HepG2, at 10uM. The class given is cell-based. Also on record: test concentration 10 uM, cell line HepG2-A16-CD81EGFP. The note with it: human, HepG2-A16-CD81EGFP cells; read-out: INHIBITION
The method in brief:
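Uninfected HepG2-A16-CD81EGFP cells, 3 × 10^3 per well, 1536-well, plated on prespotted compound at 10 μM final, parasite-free screening media added to match infected plates; puromycin 10 μM positive, DMSO 0.5% negative; run in parallel with 48 h PbLuc assay at 37 °C, 5% CO2; viability by CellTiter-Glo luminescence, normalized to controls.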
Regarding `Cc1cnc(N2CC[C@@H]3O[C@@H](COCC(=O)N(C)C)CC[C@@H]32)nc1`, the cytotoxicity at 10 µM amounted to 0.0508%.

For `CN(CC(=O)N1CCCC(n2ccnc2)C1)c1cnccn1` (centres undefined), the cytotoxicity at 10 µM was found to be 1.41%.

Regarding `CCn1ccnc1CN1C[C@@H](NC(=O)C2CC2)[C@H](c2ccc(C)cc2)C1`, the cytotoxicity at 10 µM is 2.63%.

Consider `CC(C)[C@H](NS(C)(=O)=O)C(=O)NCc1cc(-c2cccc(Cl)c2)nn1C`, for which the cytotoxicity at 10 µM was -5.47%.

Regarding `CC1CCCN(S(=O)(=O)N2CCOC3(CCCC3)C2)C1` (centres undefined), the cytotoxicity at 10 µM was -1.57%.

For the compound `O=C(NC1CC1)c1nc2c(s1)CCCN2c1ccccc1`, the cytotoxicity at 10 µM was -157%.

Consider `Cc1cc(NC2CCc3ncnn3C2)n2nc(C(F)(F)F)nc2n1` (centres undefined), for which the cytotoxicity at 10 µM was determined as 2.93%.

As for `CCc1noc(CCC(=O)N2CCC(c3ccn[nH]3)C2)n1` (centres undefined), the cytotoxicity at 10 µM is 6.03%.

Take `N#Cc1ccc(S(=O)(=O)NC(=O)C2CC(c3ccccc3)=NO2)cc1` (centres undefined): the cytotoxicity at 10 µM came out at 0.462%.

Turning to `Cc1nc(N2CCCN(C(=O)c3ccsc3)CC2)c2cnn(C)c2n1`, the cytotoxicity at 10 µM is -10.8%.

For `Cc1n[nH]cc1CNC1(c2ccc(Br)cc2)CC1`, the cytotoxicity at 10 µM came to 13.9%.

Regarding `CCOCC1CCCN(C(=O)NCc2ccc(-c3ccn[nH]3)cc2)C1` (centres undefined), the cytotoxicity at 10 µM is -3.25%.

Turning to `O=C(NCc1ccc2c(c1)OCO2)N1CCCC2(C1)OCCO2`, the cytotoxicity at 10 µM was 3.07%.

Turning to `CCOc1ncccc1CNC(=O)c1csc(Br)c1`, the cytotoxicity at 10 µM was determined as 0.291%.

For `CC(=O)NCC(=O)N1C[C@@H](C)[C@@]2(CCN(c3ccsc3)C2=O)C1`, the cytotoxicity at 10 µM was -74.7%.

Consider `Cn1ncc(C(=O)O)c1C(=O)Nc1nc2ccccc2s1`, for which the cytotoxicity at 10 µM was 7.9%.

On to `COc1ccc(N2CCN(C(=O)Cn3nccc3C)CC2(C)C)cc1`, for which the cytotoxicity at 10 µM was found to be 6.68%.

On to `CCS(=O)(=O)N1CCN(C(=O)C(C)C)CC2(CC(=O)N(C)C2)C1` (centres undefined), for which the cytotoxicity at 10 µM came to 8.4%.

As for `Cn1cc(CNCCNC(=O)Cc2ccccc2)c(-c2cccnc2)n1`, the cytotoxicity at 10 µM is 13.1%.

For the compound `COC(=O)c1cc(C)nc(N2CCN(Cc3ccn(C(C)C)c3)CC2)n1`, the cytotoxicity at 10 µM came to 9.77%.

Take `COCCCN(Cc1cnc(C2CCCCC2)nc1)C1CCN(C)CC1`: the cytotoxicity at 10 µM was -4.43%.

Regarding `CCNc1nc2cn(-c3cccc(OC)c3)c(=O)c-2c[nH]1`, the cytotoxicity at 10 µM was found to be 8.65%.

Turning to `CCOCc1cncc2c1CCN(S(=O)(=O)c1cccc(C)c1)C2`, the cytotoxicity at 10 µM amounted to 13.6%.

In the case of `Cc1nc(C(C)C)sc1C(=O)NCCSc1ccccn1`, the cytotoxicity at 10 µM was determined as 3.76%.

For `CCOc1ccc(Cl)c(C(=O)NCCC(=O)Nc2ccncc2)n1`, the cytotoxicity at 10 µM is -13.9%.

Take `CCSCc1csc(-c2ccc(S(C)(=O)=O)cc2)n1`: the cytotoxicity at 10 µM came out at 8.21%.

For `COCc1nc(CNc2cc(C)nc(-c3ccccc3)n2)no1`, the cytotoxicity at 10 µM was found to be 7.06%.

Consider `COc1ccccc1-c1ccc(C2CCCN(C(C)=O)C2)nc1` (centres undefined), for which the cytotoxicity at 10 µM was -4.96%.

`CCOc1ncccc1NC(=O)Nc1c(C)nn(C(C)C)c1C`: the cytotoxicity at 10 µM worked out at 17.8%.

For `CN(CCC(=O)N1CCc2sccc2C1)Cc1cc(Br)cs1`, the cytotoxicity at 10 µM is -14.8%.

In the case of `CC(=O)N1Cc2nccn2CC(CNC(=O)c2ccnnc2)C1` (centres undefined), the cytotoxicity at 10 µM was -138%.

`COc1cc(-c2cnnc(NCCSC)n2)cc(OC)c1OC`: the cytotoxicity at 10 µM worked out at 3.98%.

For the compound `CNC(=O)Cn1nnc(-c2cc3ccccc3o2)n1`, the cytotoxicity at 10 µM stood at 5.65%.

Consider `O=c1[nH]cnc2[nH]c(N3CCNCC3)nc12`, for which the cytotoxicity at 10 µM is -4.31%.

Consider `CS(=O)(=O)CCNC1CCCN(Cc2noc(C3CC3)n2)C1` (centres undefined), for which the cytotoxicity at 10 µM was -1.38%.

Take `COCCNC(=O)[C@H]1C[C@@H]2CCN(c3ccccc3)C[C@H]2O1`: the cytotoxicity at 10 µM is 2.78%.

With `c1cncc(NCCNC2CCSCC2)c1`, the cytotoxicity at 10 µM was -0.307%.

On to `CCc1ccc(CN2CCOC(Cc3cccc(F)c3)C2)nc1` (centres undefined), for which the cytotoxicity at 10 µM was -2.33%.

Regarding `Cc1ccc(NC2CCN(C(=O)Cc3csc(C)n3)CC2)nn1`, the cytotoxicity at 10 µM was -6.51%.

With `O=C(O)c1ccnc(-c2ccnc(COc3ccccc3Cl)n2)c1`, the cytotoxicity at 10 µM was -9.86%.

Regarding `O=C1CC(c2ccncc2)C2(CCN(CCc3ccccc3)CC2)N1` (centres undefined), the cytotoxicity at 10 µM is -1.58%.

As for `CCn1ccnc1CN1CCCC(CO)(CCCc2ccccc2)C1` (centres undefined), the cytotoxicity at 10 µM is -4.84%.

`COc1cc(N2CCC3(CCN(Cc4nccs4)CC3)C2)ncn1`: the cytotoxicity at 10 µM was -36%.

Consider `CCNC(=O)N1CCc2ccc(NC(=O)NCCOCC)cc21`, for which the cytotoxicity at 10 µM was -3.86%.

As to `Cc1nc(CN2C[C@@H]3OCCN(c4ncc(F)cn4)[C@@H]3C2)cs1`, the cytotoxicity at 10 µM was -8.52%.

Turning to `O=C(O)C1CCN(c2nc3c(-c4ccccc4F)csc3c(=O)[nH]2)CC1`, the cytotoxicity at 10 µM is -10%.

For `COCC(O)CN1CCC(NC(=O)c2cccc(C)c2)CC1` (centres undefined), the cytotoxicity at 10 µM was found to be 1.44%.

Turning to `CC1CCCN(C(=O)c2cc(-c3ccco3)cs2)C1` (centres undefined), the cytotoxicity at 10 µM came out at 7%.

On to `O=C(C1CC=CC1)N1C[C@H]2CN(Cc3ccncc3)C(=O)[C@H]2C1`, for which the cytotoxicity at 10 µM was -86.6%.

Consider `CC(=O)NCC(=O)N1CCC2(CC1)C(=O)N(CC1CC1)c1ccccc12`, for which the cytotoxicity at 10 µM was -4.1%.

With `CCOc1cccc(CNC(=O)NCC(O)c2cccc(F)c2)c1` (centres undefined), the cytotoxicity at 10 µM was -2.92%.

For the compound `CSCC(CCO)Nc1cccc(C(F)(F)F)n1` (centres undefined), the cytotoxicity at 10 µM turned out to be 0.515%.

Take `Cc1ccncc1CN1CCOCC1c1[nH]ncc1C` (centres undefined): the cytotoxicity at 10 µM was 1.78%.

Regarding `O=C1CC2(CCN(Cc3ccoc3)C2)CN1c1ccc2c(c1)OCO2` (centres undefined), the cytotoxicity at 10 µM is -6.72%.

For `CN(C)C(CNC(=O)NCCOc1ccccc1)c1ccco1` (centres undefined), the cytotoxicity at 10 µM is -6.2%.

For the compound `Cc1nccn1-c1ccc(NC(=O)C2CCCN2Cc2c[nH]cn2)cc1` (centres undefined), the cytotoxicity at 10 µM was -15.2%.

For the compound `COc1ccc(CN2CCO[C@H]3[C@H](OCc4ccncc4)CC[C@@H]32)cc1`, the cytotoxicity at 10 µM is -30.9%.

Turning to `O=C(CC1CCC2(CC1)CCN(Cc1nccs1)CC2)N1CC=CC1`, the cytotoxicity at 10 µM is -4.35%.

For `O=C(CCn1ccnc1)N1CC[C@H](Oc2ccc(F)cc2)[C@@H](O)CC1`, the cytotoxicity at 10 µM was -3.06%.

For the compound `CC(C(=O)NCc1cccc(N2CC=CC2)c1)n1cccn1` (centres undefined), the cytotoxicity at 10 µM was -5.07%.

As for `c1cnnc(N2CCCC2CNCc2nc(-c3ccco3)no2)c1` (centres undefined), the cytotoxicity at 10 µM was -10.2%.

With `COCCN1CCc2ncnc(NC(C)C)c2CC1`, the cytotoxicity at 10 µM was 2.13%.

Regarding `C[C@]1(O)CN(CCO)CC[C@@H]1Oc1cccc(F)c1`, the cytotoxicity at 10 µM is -6%.

`O=C(Nc1cccc(Cl)c1)c1nn(C2CCS(=O)(=O)C2)c2c1CCCC2` (centres undefined): the cytotoxicity at 10 µM was -12.9%.

For the compound `CSCCC1CC(=O)Nc2cc(O)c(C)cc21` (centres undefined), the cytotoxicity at 10 µM came to 1.97%.

As for `CC(C)c1nn(C)c(N2CCOCC2)c1CNCc1nncn1C`, the cytotoxicity at 10 µM was determined as 5.59%.

On to `CN1CCN(Cc2cnn(-c3ccccc3Cl)c2)[C@H]2CS(=O)(=O)C[C@H]21`, for which the cytotoxicity at 10 µM worked out at 6.19%.

Take `c1cnc(Nc2cncc(C3CCCN3)n2)cn1` (centres undefined): the cytotoxicity at 10 µM was -8.69%.

In the case of `CC(C)c1nccc(C2(c3ccccc3Cl)CCNCC2)n1`, the cytotoxicity at 10 µM was 1.93%.

On to `Cc1c(F)cc(C(=O)O)cc1S(=O)(=O)Nc1ccc2c(c1)OCCO2`, for which the cytotoxicity at 10 µM is -1.45%.

As to `COCCCNC(=O)NCc1ccc(C)cc1`, the cytotoxicity at 10 µM was found to be 3.37%.

Consider `Cc1sc2nc(CCN)nc(N3CCC(N4CCCC4)CC3)c2c1C`, for which the cytotoxicity at 10 µM was -51.6%.

Take `Cn1cc(C(=O)N[C@@H]2CN(Cc3ccoc3)[C@@H]3CCCO[C@@H]32)cn1`: the cytotoxicity at 10 µM was -104%.

As to `O=C(c1ncccn1)N1C[C@@H]2CN(CC3CC3)CCO[C@@H]2C1`, the cytotoxicity at 10 µM was found to be 6.99%.

With `O=C(NC[C@H]1OC[C@@H](NC2COC2)[C@@H]1O)c1ccccc1`, the cytotoxicity at 10 µM was -1.05%.

Regarding `COC1C[C@@H]2CN(C(=O)c3cccc4c3OCCO4)C[C@@H]2C1` (some centres undefined), the cytotoxicity at 10 µM is 7.77%.

Turning to `O=C(c1c[nH]cn1)N1CCC(F)(F)C2(CCN(c3cccc(F)c3)C2)C1` (centres undefined), the cytotoxicity at 10 µM came to 9.58%.

For the compound `CN(C)c1cnn(CC(=O)N2CCN(Cc3cccs3)CC2)c(=O)c1`, the cytotoxicity at 10 µM was 1.72%.

As to `COc1cccc(CN2CCCC(c3cc(C(N)=O)[nH]n3)C2)c1` (centres undefined), the cytotoxicity at 10 µM is -1.67%.

For the compound `CN1CCCC2(CCN(c3cccc(C(F)(F)F)n3)C2)C1=O` (centres undefined), the cytotoxicity at 10 µM is 7.87%.

On to `CC[C@H]1COCCN1C(=O)c1cnc(-c2ccccc2)nc1C`, for which the cytotoxicity at 10 µM was 2.84%.

Regarding `Cc1ccc2c(c1)SCC(=O)N2CC(=O)N1CCCC1c1cc(C)on1` (centres undefined), the cytotoxicity at 10 µM stood at 1.28%.

Consider `CCCc1cc(C(=O)N2CCCN(c3cccnn3)CC2)[nH]n1`, for which the cytotoxicity at 10 µM was -1.16%.

On to `CN1C(=O)[C@@H]2CC[C@H]1CN(C(=O)c1nnc3n1CCCCC3)C2`, for which the cytotoxicity at 10 µM was -6.34%.

For `Cc1cnc(N2CCOC3(CCCN(CC(=O)N(C)C)C3)C2)nc1` (centres undefined), the cytotoxicity at 10 µM was 8.67%.

Consider `O=C(C1CCOCC1)N1C[C@H]2CC(OCc3ccccc3)C[C@H]2C1` (some centres undefined), for which the cytotoxicity at 10 µM was -5.59%.

As to `CCc1noc(CN(CC)Cc2cc3cc(C)ccc3[nH]c2=O)n1`, the cytotoxicity at 10 µM was found to be 2.7%.

With `Cc1ccc(C(=O)N2CC[C@@H]3[C@H]2CCC(=O)N3CCN(C)C)cn1`, the cytotoxicity at 10 µM is -0.726%.

As for `CC(=O)NCC(=O)N1CCC(c2cncc(Oc3cccnc3)n2)CC1`, the cytotoxicity at 10 µM was -19.5%.

With `COCC(=O)Nc1ccc(C)cc1-c1nc(C2CC2)no1`, the cytotoxicity at 10 µM was -3.67%.

`COc1cc(CNCc2ccc(-n3nc(C)cc3C)nc2)cc(OC)c1`: the cytotoxicity at 10 µM is -8.57%.

Consider `Cc1cc(F)ccc1CN1CCCC(O)(CN2CCCC2)C1` (centres undefined), for which the cytotoxicity at 10 µM is -5.19%.

Take `O=C(O)COc1ccc(CN2CCCC(CCc3ccccc3)C2)cc1` (centres undefined): the cytotoxicity at 10 µM came to 12.1%.

Consider `COCCN1C(=O)[C@]2(CC[C@@H]3CN(C(=O)NC4CCCC4)C[C@@H]32)N=C1C`, for which the cytotoxicity at 10 µM is -8.85%.
